T/C data for seven molecules are collected here from ChEMBL document CHEMBL1121954, “Studies on the synthesis of chemotherapeutics. 12. Synthesis and antitumor activity of N-phthalidyl-5-fluorouracil derivatives” (1982).

Broadly, the T/C is the result in the treated group divided by that in the control group, in per cent.

Values joined by “and” are separate entries in the source; they are usually repeats but may differ in a detail not shown here. Equal entries are not always repeated.

For experiment [1], the system named is Mus musculus. In words: In vivo antitumor activity against P-388 Leukemia cell line in female BDF1 mice after oral administered dose of 200 mg/kg. It counts as functional. Summed up:
(§1)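 Female BDF1 mice, 17-23 g, five per group, inoculated intraperitoneally with 10^6 P-388 cells. Oral dosing once daily for 9 days, beginning 1 day after implantation. Activity is % T/C, the median survival time of treated mice relative to controls.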

The test system of experiment [2] is Mus musculus. The experiment in a line: In vivo antitumor activity against MH 134 cell line in female […] mice after oral administered dose of 25 mg/kg. It counts as functional.
Experiment [3] deals with Mus musculus. In words: In vivo antitumor activity against MH 134 cell line in female […] mice after oral administered dose of 50 mg/kg. In kind it is functional.
Experiment [4] deals with Mus musculus. In words: In vivo antitumor activity against Meth A cell line in female BALB/c mice after oral administered dose of 50 mg/kg.
Experiment [5] concerns Mus musculus. The experiment in a line: In vivo antitumor activity against Meth A cell line in female […] mice after oral administered dose of 150 mg/kg. In kind it is functional.
Experiment [6] has as its system Mus musculus. In words: In vivo antitumor activity against P-388 Leukemia cell line in female BDF1 mice after oral administered dose of 100 mg/kg. In kind it is functional. Summed up: as §1
The test system of experiment [7] is Mus musculus. In words: In vivo antitumor activity against Meth A cell line in female […] mice after oral administered dose of 200 mg/kg. In kind it is functional.
The test system of experiment [8] is Mus musculus. In words: In vivo antitumor activity against P-388 Leukemia cell line in female BDF1 mice after oral administered dose of 50 mg/kg. It counts as functional. Summed up:
as §1

Experiment [9] concerns Mus musculus. The experiment in a line: In vivo antitumor activity against MH 134 cell line in female […] mice after oral administered dose of 200 mg/kg. It counts as functional.
Experiment [10] concerns Mus musculus. The experiment in a line: In vivo antitumor activity against P-388 Leukemia cell line in female BDF1 mice after oral administered dose of 25 mg/kg. In kind it is functional. Summed up: as §1
Experiment [11] has as its system Mus musculus. In words: In vivo antitumor activity against MH 134 cell line in female […] mice after oral administered dose of 150 mg/kg. It counts as functional.
Experiment [12] has as its system Mus musculus. In words: In vivo antitumor activity against Meth A cell line in female BALB/c mice after oral administered dose of 200 mg/kg; death.

Regarding `O=C1OC(n2c(=O)[nH]cc(F)c2=O)c2ccccc21` (stereo not drawn), the T/C in the experiment on Mus musculus [1] came to 102%; in the experiment on Mus musculus [2], 77%; with Mus musculus [3], 45%; with Mus musculus [4], 37%; in the experiment with Mus musculus [5] it was 19%; with Mus musculus [6], 120%. Also, the T/C with Mus musculus [7] was 7% and 19%; with Mus musculus [8] it was 104%; with Mus musculus [9] it was 17%; in the experiment with Mus musculus [10], 111%; with Mus musculus [11] it was 37%.

For `O=C1OC(n2cc(F)c(=O)[nH]c2=O)c2ccccc21` (stereo not drawn), the T/C is 124% with Mus musculus [1]; “death” in the experiment on Mus musculus [12]; 50% in the experiment on Mus musculus [2]; 34% in the experiment with Mus musculus [3]; 26% in the experiment on Mus musculus [4]; 7% in the experiment on Mus musculus [5]. Also, the T/C was 129% in the experiment on Mus musculus [6]; 116% in the experiment on Mus musculus [8]; 8% in the experiment on Mus musculus [9]; 118% in the experiment with Mus musculus [10]; 22% in the experiment on Mus musculus [11].

Regarding `O=C1OC(n2cc(F)c(=O)n(C3OC(=O)c4ccccc43)c2=O)c2ccccc21` (stereo not drawn), the T/C in the experiment with Mus musculus [1] came out at 102%; in the experiment with Mus musculus [6], 102%; with Mus musculus [8], 104%; in the experiment on Mus musculus [10], 97%.

For `Cc1ccccc1C(=O)n1c(=O)c(F)cn(C2OC(=O)c3ccccc32)c1=O` (stereo not drawn), the T/C was 109% in the experiment with Mus musculus [1], 102% with Mus musculus [6], 99% in the experiment with Mus musculus [8] and 113% in the experiment on Mus musculus [10].

Regarding `CC(=O)n1cc(F)c(=O)n(C2OC(=O)c3ccccc32)c1=O` (stereo not drawn), the T/C in the experiment with Mus musculus [1] is given as 111%; in the experiment on Mus musculus [6], 104%; in the experiment with Mus musculus [8], 97%; with Mus musculus [10], 106%.

Take `O=C1OC(n2c(=O)c(F)cn(C3CCCO3)c2=O)c2ccccc21` (stereo not drawn): the T/C with Mus musculus [1] worked out at 111%; with Mus musculus [6] it was 115%; in the experiment with Mus musculus [8], 109%; with Mus musculus [10], 104%.

Turning to `O=c1[nH]c(=O)n(C2CCCO2)cc1F` (stereo not drawn) [TEGAFUR], the T/C is 106% with Mus musculus [1]; “death” in the experiment with Mus musculus [12]; 100% with Mus musculus [2]; 64% with Mus musculus [3]; 23% in the experiment with Mus musculus [5]; 136% in the experiment on Mus musculus [6]. In addition, the T/C in the experiment on Mus musculus [8] came out at 104%; in the experiment on Mus musculus [9] it was 32%; in the experiment with Mus musculus [10] it was 115%; in the experiment on Mus musculus [11], 50%.
